Twelve compounds from ChEMBL document CHEMBL1141106, “Synthesis, binding affinity at glutamic acid receptors, neuroprotective effects, and molecular modeling investigation of novel dihydroisoxazole amino acids” (J Med Chem, 2005) can be followed below.

The target in test [1] is T1, Metabotropic glutamate receptor 1 (Rattus norvegicus, UniProt P23385). Put plainly: Effective concentration against mGluR1 receptor expressed in CHO cells. It is filed as cell-based. In short, it runs like this:
(§1)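 CHO cell lines stably expressing rat mGluR1a, mGluR2 or mGluR4a. Functional second-messenger read-out: intracellular calcium for mGluR1, cyclic AMP levels for mGluR2 and mGluR4. Values are mean ± SEM of at least three independent experiments.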

Test [2] concerns the target T1, Metabotropic glutamate receptor 1. Put plainly: Binding affinity for mGluR1 receptor expressed in CHO cells. Type of test: cell-based.
The target in test [3] is T2, Metabotropic glutamate receptor 2 (Rattus norvegicus, UniProt P31421). Put plainly: Binding affinity for mGluR2 receptor expressed in CHO cells. It is filed as cell-based.
Test [4] has as its target Glutamate receptor ionotropic, AMPA (Rattus norvegicus, UniProt P19490+P19491+P19492+P19493). Put plainly: In vitro inhibitory concentration against AMPA receptor using [3H]AMPA. It is filed as protein-complex assay. In short, it runs like this:
(§2)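 Displacement binding to rat cortical membranes. Radioligands: NMDA site 2 nM [3H]CGP 39653; AMPA site 5 nM [3H]AMPA; KA site 5 nM [3H]KA without CaCl2. Bound radioactivity was counted by scintillation. IC50 came from nonlinear regression with a Hill-coefficient inhibition equation on percent of total specific binding. Mean ± SEM of at least three independent experiments.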

Test [5] concerns the target T3, Metabotropic glutamate receptor 4 (Rattus norvegicus, UniProt P31423). Put plainly: Effective concentration against mGluR4 receptor expressed in CHO cells. Type of test: cell-based. In short, it runs like this: as §1
Test [6] concerns the target Glutamate NMDA receptor. Put plainly: In vitro binding affinity for NMDA receptor using [3H]-CGP- 39653. Type of test: protein-complex assay, Rattus norvegicus. In short, it runs like this: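 Displacement binding to rat cortical membranes. Bound radioactivity was counted by scintillation. IC50 came from nonlinear regression with a Hill-coefficient inhibition equation on percent of total specific binding. Mean ± SEM of at least three independent experiments.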

The target of test [7] is T2, Metabotropic glutamate receptor 2. Put plainly: Effective concentration against mGluR2 receptor expressed in CHO cells. It is filed as cell-based. In short, it runs like this:
as §1

Test [8] addresses Glutamate receptor ionotropic, kainate. Put plainly: In vitro inhibitory concentration against KA receptor using [3H]KA. It is filed as protein-complex assay, Rattus norvegicus. In short, it runs like this:
as §2

Test [9] in a line: Inhibition of 10 uM NMDA induced electrophysiological response in rat cortical wedge preparation.
The target of test [10] is T3, Metabotropic glutamate receptor 4. Put plainly: Binding affinity for mGluR4 receptor expressed in CHO cells. Type of test: cell-based.
Test [11] addresses Metabotropic glutamate receptor 4 (Rattus norvegicus) (UniProt P31423). Put plainly: Binding affinity for mGluR4 receptor expressed in CHO cells; weak.
The target in test [12] is T2, Metabotropic glutamate receptor 2. Put plainly: Effective concentration against mGluR2 receptor expressed in CHO cells; weak. It is filed as cell-based. In short, it runs like this: as §1

By EC50 is commonly meant the concentration that produces a half-maximal response. A high value points to a less potent agent. Broadly, the Ki is a dissociation constant, usually derived from enzyme kinetics or from competition with a known ligand. A higher Ki goes with lower affinity. Usually IC50 stands for the concentration that gives 50% inhibition.

T3 sequence (P31423 whole entry): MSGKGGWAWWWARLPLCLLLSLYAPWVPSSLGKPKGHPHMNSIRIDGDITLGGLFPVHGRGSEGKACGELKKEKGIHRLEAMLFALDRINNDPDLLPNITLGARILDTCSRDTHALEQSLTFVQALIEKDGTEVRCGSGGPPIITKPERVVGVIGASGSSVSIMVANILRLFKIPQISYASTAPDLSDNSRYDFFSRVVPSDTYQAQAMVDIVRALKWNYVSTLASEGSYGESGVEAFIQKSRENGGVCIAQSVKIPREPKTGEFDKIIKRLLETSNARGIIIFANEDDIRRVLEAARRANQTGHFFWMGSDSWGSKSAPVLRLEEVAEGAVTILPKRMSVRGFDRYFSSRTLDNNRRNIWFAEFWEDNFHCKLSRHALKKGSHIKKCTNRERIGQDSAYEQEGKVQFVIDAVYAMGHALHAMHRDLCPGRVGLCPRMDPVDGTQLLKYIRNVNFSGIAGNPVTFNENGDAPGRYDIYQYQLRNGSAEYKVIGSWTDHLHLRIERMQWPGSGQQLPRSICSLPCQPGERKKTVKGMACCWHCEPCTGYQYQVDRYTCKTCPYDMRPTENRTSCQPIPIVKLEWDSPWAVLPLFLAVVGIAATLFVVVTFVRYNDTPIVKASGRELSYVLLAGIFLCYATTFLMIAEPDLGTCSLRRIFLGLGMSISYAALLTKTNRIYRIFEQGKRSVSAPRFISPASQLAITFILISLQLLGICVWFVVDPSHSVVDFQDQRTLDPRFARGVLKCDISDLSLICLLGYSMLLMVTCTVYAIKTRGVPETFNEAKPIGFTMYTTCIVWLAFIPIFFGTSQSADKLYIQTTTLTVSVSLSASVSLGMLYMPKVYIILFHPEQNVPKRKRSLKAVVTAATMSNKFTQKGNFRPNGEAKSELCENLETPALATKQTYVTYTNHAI
T1 sequence (P23385 whole entry): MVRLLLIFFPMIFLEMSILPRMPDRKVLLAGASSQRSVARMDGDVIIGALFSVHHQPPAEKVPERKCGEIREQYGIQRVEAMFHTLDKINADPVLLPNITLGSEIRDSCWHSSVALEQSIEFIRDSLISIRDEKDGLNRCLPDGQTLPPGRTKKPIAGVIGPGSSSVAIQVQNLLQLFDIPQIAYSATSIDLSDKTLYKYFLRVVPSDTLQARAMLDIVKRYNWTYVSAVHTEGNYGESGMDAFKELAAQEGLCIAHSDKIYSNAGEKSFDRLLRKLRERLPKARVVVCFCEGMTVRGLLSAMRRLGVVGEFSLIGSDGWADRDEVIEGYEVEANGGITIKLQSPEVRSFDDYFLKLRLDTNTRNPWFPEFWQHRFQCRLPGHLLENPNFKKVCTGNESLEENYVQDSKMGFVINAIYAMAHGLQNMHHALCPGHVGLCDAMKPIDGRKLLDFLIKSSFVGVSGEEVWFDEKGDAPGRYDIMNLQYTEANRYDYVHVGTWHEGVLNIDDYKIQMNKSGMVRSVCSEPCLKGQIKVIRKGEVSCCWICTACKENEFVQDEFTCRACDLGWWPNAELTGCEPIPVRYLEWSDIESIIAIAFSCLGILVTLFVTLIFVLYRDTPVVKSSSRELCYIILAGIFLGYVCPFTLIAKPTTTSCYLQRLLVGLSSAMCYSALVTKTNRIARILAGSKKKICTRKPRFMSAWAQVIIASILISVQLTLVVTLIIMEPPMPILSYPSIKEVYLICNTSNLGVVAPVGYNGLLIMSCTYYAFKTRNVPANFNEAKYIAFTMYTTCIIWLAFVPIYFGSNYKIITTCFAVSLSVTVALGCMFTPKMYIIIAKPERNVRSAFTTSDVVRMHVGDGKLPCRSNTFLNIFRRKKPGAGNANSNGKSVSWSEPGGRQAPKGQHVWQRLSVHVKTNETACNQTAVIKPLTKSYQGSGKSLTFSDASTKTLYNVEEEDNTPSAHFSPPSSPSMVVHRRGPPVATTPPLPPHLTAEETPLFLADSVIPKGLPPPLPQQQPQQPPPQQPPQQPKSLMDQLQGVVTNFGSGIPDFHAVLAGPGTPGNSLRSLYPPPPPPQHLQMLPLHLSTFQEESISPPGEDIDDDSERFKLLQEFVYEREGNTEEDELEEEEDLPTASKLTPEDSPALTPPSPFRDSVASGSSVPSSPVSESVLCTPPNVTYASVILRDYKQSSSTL
T2 sequence (P31421 whole entry): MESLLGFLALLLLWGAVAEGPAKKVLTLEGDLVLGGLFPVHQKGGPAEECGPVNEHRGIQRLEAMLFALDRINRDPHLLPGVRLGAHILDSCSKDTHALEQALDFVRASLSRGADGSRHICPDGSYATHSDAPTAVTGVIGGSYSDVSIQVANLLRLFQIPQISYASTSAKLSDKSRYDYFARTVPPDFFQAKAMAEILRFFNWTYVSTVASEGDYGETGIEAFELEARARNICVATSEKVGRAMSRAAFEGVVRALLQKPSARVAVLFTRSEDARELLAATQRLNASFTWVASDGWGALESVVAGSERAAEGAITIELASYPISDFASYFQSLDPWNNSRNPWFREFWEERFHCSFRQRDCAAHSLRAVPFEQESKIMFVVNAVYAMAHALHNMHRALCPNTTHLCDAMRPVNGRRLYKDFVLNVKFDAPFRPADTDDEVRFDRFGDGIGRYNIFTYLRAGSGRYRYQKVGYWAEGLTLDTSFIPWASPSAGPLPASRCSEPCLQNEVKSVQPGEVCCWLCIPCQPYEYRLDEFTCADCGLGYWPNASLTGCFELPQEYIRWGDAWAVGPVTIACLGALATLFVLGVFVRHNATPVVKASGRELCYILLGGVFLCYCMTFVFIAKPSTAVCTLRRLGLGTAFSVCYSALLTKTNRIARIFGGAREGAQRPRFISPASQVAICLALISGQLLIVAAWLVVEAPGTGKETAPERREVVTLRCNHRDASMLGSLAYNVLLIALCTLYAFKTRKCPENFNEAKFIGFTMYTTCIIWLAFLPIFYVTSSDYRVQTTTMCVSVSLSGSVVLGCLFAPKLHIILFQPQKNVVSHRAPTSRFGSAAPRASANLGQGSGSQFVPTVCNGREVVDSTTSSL
Chain of Metabotropic glutamate receptor 4 (Rattus norvegicus) (P31423 whole entry, looked up): as the sequence (P31423 whole entry) above

For `NC(CC1CC(C(=O)O)=NO1)C(=O)O` (racemic; form 1), the EC50 in test [1], in test [5] and in [7] was > 1000 µM throughout. The inhibitory constant (Ki) in test [2] is > 1000 µM; in test [3] it was > 1000 µM; in [6], 0.21 µM; in test [10], > 1000 µM. Moreover, the 50% inhibitory concentration (IC50) was > 100 µM in [4], > 100 µM in test [8] and 14.2 µM in [9].
`N[C@H](C[C@@H]1CC(C(=O)O)=NO1)C(=O)O`: the concentration for half-maximal inhibition (IC50) in test [4] and in test [8] was > 100 µM each time. In addition, in test [6], the affinity corresponds to a Ki of 0.51 µM.
On to `N[C@@]1(C(=O)O)C[C@@H]2C(C(=O)O)=NO[C@@H]2C1`, for which the EC50 in test [1], in [5] and in test [7] was > 1000 µM throughout. The Ki in [2] is > 1000 µM; in test [3], > 1000 µM; in test [6], 0.233 µM; in [10], > 1000 µM. Also, the IC50 in [4] and in [8] was > 100 µM each time.
As for `N[C@]1(C(=O)O)C[C@@H]2ON=C(C(=O)O)[C@@H]2C1`, the EC50 in test [1] and in test [7] was > 1000 µM each time. Further, the Ki in [2] and in test [3] was > 1000 µM each time.
Take `NC(CC1CC(C(=O)O)=NO1)C(=O)O` (racemic; form 2): in test [6], the affinity, expressed as Ki, was 0.96 µM. Further, in test [9], the half-maximal inhibitory concentration (IC50) was 30.5 µM.
Turning to `NC1(C(=O)O)CC2ON=C(C(=O)O)C2C1` (racemic; form 2), the inhibition constant Ki in [2] was 27 µM; in test [6], > 100 µM; in test [10] (cho), > 1000 µM. The EC50 is > 1000 µM in [5] (cho) and 16 µM in test [7].
With `N[C@@H](C[C@@H]1CC(C(=O)O)=NO1)C(=O)O`, the concentration for half-maximal inhibition (IC50) in test [4] and in test [8] was > 100 µM in each case. The compound also showed an inhibitory constant (Ki) in [6] of 1.9 µM.
Consider `N[C@@H](C[C@H]1CC(C(=O)O)=NO1)C(=O)O`, for which the IC50 in test [4] and in test [8] was > 100 µM each time.
Regarding `N[C@]1(C(=O)O)C[C@@H]2C(C(=O)O)=NO[C@@H]2C1`, the Ki in test [2] is 33 µM; in test [11] it was “weak”; in test [10], > 1000 µM. The half-maximal effective concentration (EC50) in test [5] was > 1000 µM; in [7], 9.1 µM.
Take `NC1(C(=O)O)CC2ON=C(C(=O)O)C2C1` (racemic; form 1): the Ki in test [2] was 94 µM; in [6], 0.37 µM; in test [10] it was > 1000 µM. Moreover, the IC50 was > 100 µM in test [4], > 100 µM in test [8] and 14 µM in [9]. Besides, the 50% effective concentration (EC50) in test [5] is > 1000 µM.
Take `N[C@@]1(C(=O)O)C[C@@H]2ON=C(C(=O)O)[C@@H]2C1`: affinity in test [6] was put at a Ki of 47 µM. The half-maximal effective concentration (EC50) result in [12] is listed as “Not Active”.
On to `N[C@H](C[C@H]1CC(C(=O)O)=NO1)C(=O)O`, for which the 50% inhibitory concentration (IC50) in test [4] and in [8] was > 100 µM each time. The compound further gave a Ki in test [6] of 0.1 µM.
